Laboratory results reported in ChEMBL document CHEMBL3124838, “Discovery of 6-aryl-azabenzimidazoles that inhibit the TBK1/IKK-ε kinases” (Bioorg Med Chem Lett, 2014).

Tests used:
[1] = target: T1, Serine/threonine-protein kinase TBK1 (Homo sapiens, UniProt Q9UHD2); assay: Inhibition of recombinant full-length TBK1 (unknown origin) using CK1tide as substrate by microfluidic mobility shift assay
T1 sequence (Q9UHD2 whole entry): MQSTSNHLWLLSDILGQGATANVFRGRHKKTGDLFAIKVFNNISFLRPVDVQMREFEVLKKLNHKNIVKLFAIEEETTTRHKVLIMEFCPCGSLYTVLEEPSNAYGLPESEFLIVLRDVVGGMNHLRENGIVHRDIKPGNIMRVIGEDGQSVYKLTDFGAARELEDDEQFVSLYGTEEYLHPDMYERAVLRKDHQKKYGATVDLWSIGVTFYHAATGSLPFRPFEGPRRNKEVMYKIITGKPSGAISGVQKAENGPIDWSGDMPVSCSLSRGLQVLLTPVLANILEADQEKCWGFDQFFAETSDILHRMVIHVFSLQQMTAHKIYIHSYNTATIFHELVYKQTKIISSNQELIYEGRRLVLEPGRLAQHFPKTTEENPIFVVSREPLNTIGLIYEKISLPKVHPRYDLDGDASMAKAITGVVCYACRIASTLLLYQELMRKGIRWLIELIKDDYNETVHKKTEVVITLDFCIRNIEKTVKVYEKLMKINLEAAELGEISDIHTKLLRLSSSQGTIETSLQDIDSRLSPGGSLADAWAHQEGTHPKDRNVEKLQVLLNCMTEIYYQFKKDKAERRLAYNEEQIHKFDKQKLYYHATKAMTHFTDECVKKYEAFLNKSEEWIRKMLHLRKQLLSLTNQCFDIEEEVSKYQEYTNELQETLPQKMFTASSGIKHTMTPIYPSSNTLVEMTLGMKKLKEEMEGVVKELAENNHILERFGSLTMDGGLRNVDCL

[2] = target: T1, Serine/threonine-protein kinase TBK1; assay: Inhibition of TBK1 in HEK293 cells after 4.5 hrs by ISRE-luciferase reporter gene assay in presence of poly I:C; assay type: cell-based
[3] = target: T2, Inhibitor of nuclear factor kappa-B kinase subunit epsilon (Homo sapiens, UniProt Q14164); assay: Inhibition of IKK-epsilon (unknown origin) using 5FAM-AKELDQGSLCTpSFVGTLQ-NH2 as substrate by microfluidic mobility shift assay
T2 sequence (Q14164 whole entry): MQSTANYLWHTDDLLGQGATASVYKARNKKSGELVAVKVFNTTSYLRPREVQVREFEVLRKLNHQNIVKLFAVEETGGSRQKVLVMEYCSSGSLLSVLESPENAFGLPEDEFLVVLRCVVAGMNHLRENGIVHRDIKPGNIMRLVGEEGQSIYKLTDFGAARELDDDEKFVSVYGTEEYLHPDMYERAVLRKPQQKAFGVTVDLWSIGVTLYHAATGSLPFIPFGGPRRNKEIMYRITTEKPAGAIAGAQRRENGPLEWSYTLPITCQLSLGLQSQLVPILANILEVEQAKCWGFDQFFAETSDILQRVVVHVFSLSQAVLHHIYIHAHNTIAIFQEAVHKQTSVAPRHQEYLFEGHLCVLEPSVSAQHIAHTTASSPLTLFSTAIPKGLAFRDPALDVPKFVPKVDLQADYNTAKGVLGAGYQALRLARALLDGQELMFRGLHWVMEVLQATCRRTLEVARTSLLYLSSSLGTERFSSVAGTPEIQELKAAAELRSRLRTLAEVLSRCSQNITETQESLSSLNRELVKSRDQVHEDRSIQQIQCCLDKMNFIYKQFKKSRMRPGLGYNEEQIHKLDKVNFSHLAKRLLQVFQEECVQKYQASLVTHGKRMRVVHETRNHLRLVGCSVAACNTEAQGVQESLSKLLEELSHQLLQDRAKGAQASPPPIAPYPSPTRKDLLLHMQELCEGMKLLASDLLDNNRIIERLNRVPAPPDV
In short: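 Recombinant IKK-ε (4 nM) in HEPES buffer with 1.5 µM 5FAM-labelled peptide substrate, ATP at its K_M, and 10 mM MgCl2. The 10-point titration used half-log serial dilutions. Reactions ran at room temperature for a set time, were quenched with EDTA-containing HEPES, and were read by microfluidic mobility shift. Percent inhibition came from the ratio of phosphorylated to total peptide.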

[4] = target: Aurora kinase B (Homo sapiens, UniProt Q96GD4); assay: Inhibition of aurora B (unknown origin)
[5] = target: Cyclin-dependent kinase 2 (Homo sapiens, UniProt P24941); assay: Inhibition of CDK2 (unknown origin)

Sequence of Aurora kinase B (Q96GD4 whole entry): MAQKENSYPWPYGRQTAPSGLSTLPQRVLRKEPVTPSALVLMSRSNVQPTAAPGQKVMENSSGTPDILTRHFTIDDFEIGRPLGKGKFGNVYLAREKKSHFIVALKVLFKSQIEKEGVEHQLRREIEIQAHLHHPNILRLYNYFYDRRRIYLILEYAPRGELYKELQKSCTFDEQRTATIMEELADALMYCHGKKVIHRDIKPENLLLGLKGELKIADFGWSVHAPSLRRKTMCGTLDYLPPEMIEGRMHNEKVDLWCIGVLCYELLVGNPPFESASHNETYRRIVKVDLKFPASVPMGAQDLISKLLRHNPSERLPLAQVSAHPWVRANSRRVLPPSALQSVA

IC50 [1] [nM] | IC50 [2] [nM] | IC50 [3] [nM] | IC50 [4] [nM] | IC50 [5] [µM] | Compound
1800 | – | – | – | – | CNc1c(-c2ccc(C(=O)O)cc2)cnc2nc(-c3ccc(OC)cc3)[nH]c12
46 | 165 | 448 | 889 | > 30 | COc1ccc(-c2nc3c(NCCCNC(=O)C4CCCC4)c(C(N)=S)cnc3[nH]2)cc1
100 | 136 | 330 | 1680 | > 30 | COc1ccc(-c2nc3cc(-c4csc(C(=O)NCC(C)(C)CO)c4)cnc3[nH]2)cc1
> 30000 | – | > 30000 | – | – | COc1ccc(-c2nc3cc(-c4csc(C#N)c4)cnc3[nH]2)cc1
129 | > 30000 | 395 | – | – | COc1ccc(-c2nc3cc(-c4cc(C(=O)O)cs4)cnc3[nH]2)cc1
9 | 7 | 42 | 284 | 1.45 | COc1ccc(-c2nc3c(NCCCNC(=O)C4CCCC4)c(-c4nc(C(N)=O)cs4)cnc3[nH]2)cc1
98 | 170 | 412 | 1380 | > 30 | COCCNC(=O)c1cc(-c2cnc3[nH]c(-c4ccc(OC)cc4)nc3c2)cs1
650 | 1780 | 6750 | 12100 | > 30 | COc1ccc(-c2nc3cc(-c4csc(C(C)=O)c4)cnc3[nH]2)cc1
759 | – | > 30000 | 156 | > 30 | COc1ccc(-c2nc3c(OCCCNC(=O)C4CCCC4)c(Br)cnc3[nH]2)cc1
203 | 851 | 2560 | – | – | CNC(=O)c1cc(-c2cnc3nc(-c4ccc(OC)cc4)[nH]c3c2)cs1
460 | > 3000 | 1100 | 1300 | > 30 | COc1ccc(-c2nc3c(OCCCNC(=O)C4CCCC4)c(-c4csc(C(=O)O)c4)cnc3[nH]2)cc1
859 | – | – | – | – | O=C(O)c1ccc(-c2cnc3nc(-c4ccc(OCCN5CCCCC5)cc4)[nH]c3c2)cc1
256 | > 30000 | 867 | – | – | COc1ccc(-c2nc3ncc(-c4ccc(C(=O)O)s4)cc3[nH]2)cc1
219 | 89 | 1090 | 2820 | > 30 | CCC(C)CNC(=O)c1cc(-c2cnc3[nH]c(-c4ccc(OC)cc4)nc3c2)cs1 (stereo not given)
36 | 2170 | 158 | 299 | 13.6 | COc1ccc(-c2nc3c(NCCCNC(=O)C4CCCC4)c(-c4nc(C(=O)O)cs4)cnc3[nH]2)cc1
93 | 72 | 469 | > 5320 | > 30 | COc1cc2ncn(-c3cc(OCc4ccccc4S(C)(=O)=O)c(C#N)s3)c2cc1OC [GSK-319347A]
49 | > 30000 | 114 | – | – | COc1ccc(-c2nc3ncc(-c4csc(C(=O)O)c4)cc3[nH]2)cc1
388 | 128 | 3230 | 2470 | > 30 | COc1ccc(-c2nc3c(NCCCNC(=O)C4CCCC4)c(-c4nc(C(=O)NCC(C)C)cs4)cnc3[nH]2)cc1
30 | 268 | 205 | 2300 | 0.984 | COc1ccc(-c2nc3cc(-c4csc(C(N)=O)c4)cnc3[nH]2)cc1
1040 | – | 3300 | – | – | CNc1c(-c2ccc(C(=O)O)s2)cnc2[nH]c(-c3ccc(OC)cc3)nc12
1050 | > 30000 | 11600 | – | – | COc1ccc(-c2nc3ncc(-c4cc(C(=O)O)co4)cc3[nH]2)cc1
